Key:
K177 cell line [1] = test: Ability to stimulate Rb+ efflux from human K177 cell preparations containing human alpha4-beta2 receptors; format: functional, cell-based
K177 cell line [2] = test: Maximum efficacy relative to 100(uM) (S)-nicotine for cell preparations containing alpha4-beta2 K177 cells; format: functional, Homo sapiens
[3] = molecular target: Neuronal acetylcholine receptor; test: Binding affinity against Nicotinic Acetylcholine Receptor was determined by measuring the displacement of [3H]cytisine from a preparation of whole rat brain.
In short: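 Displacement of the radioligand [3H]-(-)-cytisine from a whole rat brain preparation, which mainly labels the α4β2 receptor subtype. The procedure follows a previously published method.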

IMR-32 [4] = test: Ability to stimulate Rb+ efflux from human IMR-32 cell preparations containing human alpha3-betaX receptors; format: functional, cell-based
IMR-32 [5] = test: Maximum efficacy relative to 100(uM) (S)-nicotine for cell preparations containing alpha3-betaX IMR32 cells; format: functional, Homo sapiens
IMR-32 (Homo sapiens) = test: Ability to stimulate Rb+ efflux from human IMR-32 cell preparations containing human alpha3-betaX receptors

Row | SMILES | EC50 (K177 cell line [1]; Homo sapiens, K177) [nM] | Max (K177 cell line [2]) [%] | Ki [3] [nM] | EC50 (IMR-32 [4]) [nM] | Max (IMR-32 [5]) [%] | IC50 (K177 cell line [1]) [nM] | IC50 (IMR-32 [4]) [nM] | EC50 (K177 cell line [1]; k177) [nM] | Max (IMR-32 (Homo sapiens)) [%]
1 | CN1CC[C@@H]1COc1cccnc1 | 35000 | 103 | 3.5 | 38000 | 39 | – | – | – | –
2 | c1cncc(OC[C@H]2CCN2)c1 | 400 | 159 | – | 1100 | 116 | – | – | – | –
3 | CN1CC[C@H]1COc1cccnc1 | 3700 | 116 | 0.45 | 30000 | 74 | – | – | – | –
4 | CN1CCC[C@@H]1COc1cccnc1 | – | <10 | 19.7 | – | <20 | 110000 | 54000 | – | –
5 | c1cncc(OC[C@H]2CCCN2)c1 | 4300 | 120 | 0.14 | 5800 | 100 | – | – | – | –
6 | c1cncc(OC[C@@H]2CCN2)c1 | 680 | 163 | – | 700 | 113 | – | – | – | –
7 | CN1CCC[C@H]1COc1cccnc1 (stereo in doubt; 2a) | – | – | 0.15 | – | 100 | – | – | 750 | –
8 | Clc1ccc(C2CC3CCC2N3)cn1 (stereo not drawn) [EPIBATIDINE] | 17 | – | – | 7 | 156 | – | – | – | 156
9 | CN1CCC[C@H]1c1cccnc1 [NICOTINE] | 5000 | – | – | – | 100 | – | – | – | 100

Source: ChEMBL document CHEMBL1129752, “Novel 3-Pyridyl ethers with subnanomolar affinity for central neuronal nicotinic acetylcholine receptors” (J Med Chem, 1996)
